# Compound activity as filed in PubChem BioAssay.
# TRPC4 potent: allosteric potentiators of mouse TRPC4 channel; Q9QUQ5; HEK293 TRPC4beta/mu-opioid, DAMGO EC20, Fluo-4 Ca2+ flux; stronger effect = higher value; B-score at 10 µM; 310,000 compounds, 0.42% hits; AID 2227;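 active = B-score of calcium response area above 5 SD of library B-scores, with initial fluorescence ratio within 5 SD of library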;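 note: B-score of integrated fluorescence ratio over time as area under calcium response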
# TRPC4 block: inhibitors of mouse TRPC4 channel; Q9QUQ5; HEK293 TRPC4beta/mu-opioid, DAMGO-evoked Fluo4 calcium flux; stronger effect = lower value; B-score at 10 µM; 300,000 compounds, 0.39% hits;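 active = B-score over 3 SD under the library average, no early fluorescence shift, positive overall ratio signal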
#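 Signal: kinetic Fluo4 fluorescence imaging of calcium influx. Material: stable TRPC4beta/mu-opioid receptor HEK293 cells. Probe or stimulus: DAMGO in two steps, submaximal then maximal.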
# TRPC6 act: activates the mouse TRPC6 cation channel; Q61143; HEK293-TRPC6 membrane potential dye fluorescence; stronger effect = higher value; B-score at 10 µM; 310,000 compounds, 0.13% hits; AID 2550;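 active = B-score of the integrated fluorescence ratio above library mean plus 3 SD, and starting fluorescence ratio within library mean plus 5 SD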;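 note: higher score means more depolarization so channel activation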
# Target sequence (Q61143 whole entry, looked up): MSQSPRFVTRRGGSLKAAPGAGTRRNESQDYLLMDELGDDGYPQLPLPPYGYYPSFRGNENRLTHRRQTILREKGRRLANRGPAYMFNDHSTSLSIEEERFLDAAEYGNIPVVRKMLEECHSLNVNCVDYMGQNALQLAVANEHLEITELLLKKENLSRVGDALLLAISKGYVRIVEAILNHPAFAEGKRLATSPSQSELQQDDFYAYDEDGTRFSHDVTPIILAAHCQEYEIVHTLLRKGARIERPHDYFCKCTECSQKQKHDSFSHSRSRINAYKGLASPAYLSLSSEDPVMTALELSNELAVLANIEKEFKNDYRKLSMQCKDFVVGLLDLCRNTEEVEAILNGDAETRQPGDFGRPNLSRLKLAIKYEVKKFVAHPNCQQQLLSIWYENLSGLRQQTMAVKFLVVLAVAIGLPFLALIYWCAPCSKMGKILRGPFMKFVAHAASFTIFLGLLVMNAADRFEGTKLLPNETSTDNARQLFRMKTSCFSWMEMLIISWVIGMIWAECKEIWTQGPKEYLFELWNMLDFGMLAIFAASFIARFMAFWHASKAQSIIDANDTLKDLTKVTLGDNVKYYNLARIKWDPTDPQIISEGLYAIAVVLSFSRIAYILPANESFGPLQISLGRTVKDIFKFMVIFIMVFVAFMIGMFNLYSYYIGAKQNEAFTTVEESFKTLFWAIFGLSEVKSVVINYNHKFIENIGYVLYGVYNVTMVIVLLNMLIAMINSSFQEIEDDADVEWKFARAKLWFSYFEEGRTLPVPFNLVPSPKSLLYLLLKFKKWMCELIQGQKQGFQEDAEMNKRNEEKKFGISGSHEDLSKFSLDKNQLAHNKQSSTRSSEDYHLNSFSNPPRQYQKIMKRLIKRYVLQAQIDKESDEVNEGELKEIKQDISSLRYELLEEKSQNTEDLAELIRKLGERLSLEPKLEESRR
# Platelet DG rel: platelet dense granule release activity. 300,000 compounds, 0.22% hits. inhibition, %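 (compounds screened at 7.5 µM in platelet-rich plasma)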. human platelet-rich plasma, SFLLRN dense granule ATP release, luminescence;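 active = mean replicate score, as percent of positive control, at or above 50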
# TRPC4 act: activators of mouse TRPC4 channel; Q9QUQ5; HEK293 TRPC4beta/mu-opioid, Fluo4 calcium fluorescence; stronger effect = higher value; B-score at 10 µM; 310,000 compounds, 0.49% hits;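 active = B-score above 5 SD of library B-scores, and initial fluorescence ratio not above library mean plus 5 SD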;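 note: positive B-score marks a calcium rise read as TRPC4 activation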
#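 Assay system: HEK293 cells stably co-expressing mouse TRPC4beta and mu-opioid receptor / Timing: Fluo4 dye loading 45 min at room temperature, 110 s recording / Signal: Fluo4 calcium-sensitive dye fluorescence, kinetic, 1 Hz baseline / Read-out: integrated baseline-normalised fluorescence ratio, converted to per-well B score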
# TRPC6 inh: mouse TRPC6 channel inhibition | Q61143 | HEK293-TRPC6, membrane potential dye, ACh-evoked depolarization; stronger effect = lower value | B-score at 10 µM | 310,000 compounds, 1.1% hits | AID 2553;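 active = B-score under library mean minus 3 SD, initial fluorescence not abnormally high, positive integrated signal ratio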;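 note: B-score derived from integrated fluorescence ratio over the kinetic read; more negative B-score means stronger inhibition of depolarization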
# TRPC4 spec 2: second check of whether TRPC6 inhibitors also affect mouse TRPC4; shares compounds with TRPC6 inh; HEK293 TRPC4/MOR, membrane potential dye fluorescence; channel activated by saturating DAMGO dose; inhibition, % at 10 µM; 920 compounds, 42% hits;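 active = compounds whose fluorescence signal differed from control wells by over 3 SD, either direction, in both duplicate plates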
# TRPC4 spec: selectivity of TRPC6 inhibitors: effect on mouse TRPC4. AID 2777. shares compounds with TRPC6 inh. HEK293 TRPC4/mu-opioid, membrane potential fluorescence. activity change, negative = inhibition, % at 10 µM. 920 compounds, 61% hits;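 active = rise or fall in signal beyond 3 SD of buffer-only wells in both replicate plates, either sign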;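 note: integrated kinetic ratio of fluorescence range over baseline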
# HEK293 MPD ctr 2-1: second counter-screen for TRPC6 inhibitors: parental HEK293 cells; shares compounds with TRPC6 inh; parental HEK293 membrane potential dye fluorescence; maximal acetylcholine challenge after compound addition; signal change vs control, % at 10 µM; 920 compounds, 31% hits; AID 2779;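 active = membrane potential signal moving either way by over 3 SD of the maximum-effect control, in both duplicate plates, meaning non-specific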
# HEK293 MPD ctr-1: checks TRPC6 inhibitor effects in parental HEK293 cells; shares compounds with TRPC6 inh; parental HEK293 membrane potential dye fluorescence; membrane potential signal change, % at 10 µM; 920 compounds, 60% hits;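 active = membrane potential signal shifting up or down by more than 3 SD of buffer-only wells, on both duplicate plates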
# HEK293 MPD ctr-2: checks TRPC6 modulator effects in parental HEK293 cells; shares compounds with TRPC6 inh; membrane potential dye fluorescence; membrane potential signal change, % at 10 µM; 2,400 compounds, 51% hits; AID 488924;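 active = membrane potential signal moves up or down beyond 5 SD from buffer-only wells, on both duplicate plates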
# HEK293 MPD ctr 2-2: parental HEK293 nonspecific activity of TRPC6 modulators, second screen. shares compounds with TRPC6 inh. membrane potential dye fluorescence; after compound, maximal acetylcholine stimulation. inhibition, % at 10 µM. 2,400 compounds, 14% hits. AID 488926;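 active = membrane potential signal drops by more than 5 SD from the mean control signal, in both duplicate plates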;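 note: plate controls were acetylcholine ECmax control wells for no effect and buffer only wells for full effect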
# TRPC4 ctr mod: selectivity of TRPC6 modulators against mouse TRPC4 | AID 488927 | 2,400 compounds, 69% hits | percent change from control (negative = decrease, positive = increase), % at 10 µM | shares compounds with TRPC6 inh | HEK293 TRPC4/mu-opioid, membrane potential fluorescence;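 active = membrane potential signal moved up or down beyond 5 SD of buffer control wells, in both duplicate plates, actives on both sides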;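 note: plate controls were assay buffer wells for no effect and DAMGO maximal-effect wells for full effect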
# TRPC4 ctr inh 2: mouse TRPC4 off-target activity of TRPC6 modulators, second screen. shares compounds with TRPC6 inh. HEK293 TRPC4/mu-opioid, membrane potential dye fluorescence; stimulated with maximal-effect DAMGO. inhibition, % at 10 µM. 2,400 compounds, 55% hits. AID 488928;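 active = drop in membrane potential signal beyond 5 SD of the control wells in both duplicate plates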;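 note: TRPC4 counter screen for TRPC6 hits run under conditions tuned for TRPC6 not TRPC4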
# TRPC6 inh conf: confirmation of mouse TRPC6 inhibitors; shares compounds with TRPC6 inh; HEK293-TRPC6, membrane potential dye, ACh-evoked depolarization; inhibition, % at 10 µM; 3,300 compounds, 43% hits;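 active = fluorescence ratio falls more than 5 SD below the full-stimulation control mean, in both duplicate runs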;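 note: integrated fluorescence ratio of peak minus minimum over baseline after agonist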
# TRPC6 act confirm: confirmation of mouse TRPC6 activators; 2,800 compounds, 11% hits; shares compounds with TRPC6 inh; HEK293-TRPC6 membrane potential dye fluorescence, FDSS; activation, % at 10 µM;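 active = ratio signal rise beyond 5 SD above unstimulated control wells' mean, seen in both duplicate runs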;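 note: plate controls were buffer EC0 wells for no effect and acetylcholine ECmax response for full effect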
# Starred values were filed as active, the others as inactive; i = inactive; x = no result shown. Sampled rows, rich in hits. Any-hit rate of the full collection: about 2.5%.
SMILES,TRPC4 potent,TRPC4 block,TRPC6 act,Platelet DG rel,TRPC4 act,TRPC6 inh,HEK293 MPD ctr-2,HEK293 MPD ctr 2-2,TRPC4 ctr mod,TRPC4 ctr inh 2,TRPC6 inh conf,TRPC6 act confirm,others
CC1(C)C2CCC13CS(=O)(=O)N[C@@H]3C2 (stereo partly specified),i,i,i,-2,i,i,x,x,x,x,x,x,
CCOC(=O)c1c(-c2ccccc2)csc1NC(=O)/C(C#N)=C/c1ccc(O)c(OC)c1,i,i,35*,6,i,i,438%*,i,92%*,i,i,129%*,
COc1ccccc1NC(=O)Nc1ccc2c(c1)CCC2,i,i,i,14,i,-5*,i,i,i,i,i,i,
COC(=O)c1ccc(S(=O)(=O)N2CCCCCC2)n1C,i,i,i,-1,i,-5.4*,i,i,7.5%*,i,i,i,
CCCCCC[N+](C)(C)CC/C=C1/c2ccccc2Sc2ccc(Cl)cc21,i,-7*,i,6,i,-6.6*,x,x,x,x,78%*,i,TRPC4 spec 2=i;TRPC4 spec=i;HEK293 MPD ctr 2-1=i;HEK293 MPD ctr-1=i
Cc1ccc(C)c(S(=O)(=O)N2CCC(c3nc4c(nnn4Cc4ccc5c(c4)OCCO5)c(=O)[nH]3)CC2)c1,i,i,i,-5,i,i,x,x,x,x,x,x,
NC(=O)NC(=O)COC(=O)c1sc2ccccc2c1Cl,i,i,i,-2,i,i,x,x,x,x,x,x,
CCOC(=O)c1ccc(CSc2nnc(N)s2)cc1,i,i,i,2,i,i,x,x,x,x,x,x,
COc1ccc([N+](=O)[O-])cc1Nc1c2ccccc2nc2ccccc12,i,i,i,-5,i,i,x,x,x,x,x,x,
N=c1c2c3c(sc2ncn1CCN1CCOCC1)CCCCC3,i,i,i,-9,i,i,x,x,x,x,x,x,
COc1ccc(S(=O)(=O)Nc2ccccc2-c2nnn(CC(=O)Nc3ccccc3OC)n2)cc1,i,i,i,0,i,-5.3*,i,i,i,i,i,i,
O=C(CCC1CCCCC1)NCCN1C2=NC[C@H](Cc3ccccc3)N2C[C@H]1Cc1ccc(O)cc1,i,i,i,-8,i,i,x,x,x,x,x,x,
